Source: ChEMBL document CHEMBL2163223, “Synthesis and evaluation of novel α-fluorinated (E)-3-((6-methylpyridin-2-yl)ethynyl)cyclohex-2-enone-O-methyl oxime (ABP688) derivatives as metabotropic glutamate receptor subtype 5 PET radiotracers” (J Med Chem, 2012)
Each block holds one molecule with its values, some of them ahead of it. Active and inactive are the calls of the source. The calls are words filed in the database; no cut-off is given here.

What was measured:
[1] = target: T1, Metabotropic glutamate receptor 5 (Rattus norvegicus, UniProt P31424); test: Displacement of [3H]-ABP688 from mGluR5 receptor in Sprague-Dawley rat brain after 45 mins by beta counting
Method in brief: (§1)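 0.1 mg protein incubated in triplicate at ambient temperature with 2 nM [3H]-ABP688 and competitor 10 pM–100 μM for 45 min. Nonspecific binding from 100 μM MMPEP. Filtered, β-counted.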

[2] = Chemical stability in phosphate buffer at 21 MBq at pH 7.4 after 2 hrs by HPLC analysis; details: pH 7.4, 2 h
[3] = target: T1, Metabotropic glutamate receptor 5; test: Binding affinity to mGluR5 receptor in Sprague-Dawley rat brain by beta counting; method in brief: as §1
Plasma = test: Metabolic stability of the compound in rat plasma at 7 to 8 MBq after 2 hrs by HPLC analysis; type: ADME, cell-free; details: in the assay text read “21 MBq” for “7 to 8 MBq”
Method in brief: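 Radiotracer (21 MBq) incubated at 37 °C for up to 2 h in phosphate buffer (4 mM KH2PO4/Na2HPO4, 155 mM NaCl, pH 7.4) or rat plasma. Samples taken at several time points, quenched with ice-cold MeCN. Plasma samples centrifuged at 12000g for 10 min. Samples filtered; supernatants analyzed by radio-HPLC on a reversed-phase C18 column with 70% aq MeCN.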

[4] = Lipophilicity, log D of the compound at pH 7.4 by HPLC analysis; type: physicochemical; details: buffer
[5] = target: Metabotropic glutamate receptor 5 (Rattus norvegicus) (UniProt P31424); test: Binding affinity to mGluR5 receptor in Wistar rat brain at 1 to 10 nM after 45 mins by autoradiography in presence of ABP688; details: tested as the 18F-labelled form
Method in brief: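 Horizontal brain slices (20 μm) from a male Wistar rat were thawed and preincubated on ice for 10 min in HEPES buffer with 0.1% BSA. They were then incubated with 1 or 10 nM radiotracer, alone or with 100 nM ABP688, in HEPES for 45 min at ambient temperature. Washed on ice in HEPES/0.1% BSA, then twice in HEPES (3 min each), and dipped in water.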

[6] = Lipophilicity, log D of the compound at pH 7.4 using shake flask method; type: physicochemical; details: buffer

T1 sequence (P31424 whole entry): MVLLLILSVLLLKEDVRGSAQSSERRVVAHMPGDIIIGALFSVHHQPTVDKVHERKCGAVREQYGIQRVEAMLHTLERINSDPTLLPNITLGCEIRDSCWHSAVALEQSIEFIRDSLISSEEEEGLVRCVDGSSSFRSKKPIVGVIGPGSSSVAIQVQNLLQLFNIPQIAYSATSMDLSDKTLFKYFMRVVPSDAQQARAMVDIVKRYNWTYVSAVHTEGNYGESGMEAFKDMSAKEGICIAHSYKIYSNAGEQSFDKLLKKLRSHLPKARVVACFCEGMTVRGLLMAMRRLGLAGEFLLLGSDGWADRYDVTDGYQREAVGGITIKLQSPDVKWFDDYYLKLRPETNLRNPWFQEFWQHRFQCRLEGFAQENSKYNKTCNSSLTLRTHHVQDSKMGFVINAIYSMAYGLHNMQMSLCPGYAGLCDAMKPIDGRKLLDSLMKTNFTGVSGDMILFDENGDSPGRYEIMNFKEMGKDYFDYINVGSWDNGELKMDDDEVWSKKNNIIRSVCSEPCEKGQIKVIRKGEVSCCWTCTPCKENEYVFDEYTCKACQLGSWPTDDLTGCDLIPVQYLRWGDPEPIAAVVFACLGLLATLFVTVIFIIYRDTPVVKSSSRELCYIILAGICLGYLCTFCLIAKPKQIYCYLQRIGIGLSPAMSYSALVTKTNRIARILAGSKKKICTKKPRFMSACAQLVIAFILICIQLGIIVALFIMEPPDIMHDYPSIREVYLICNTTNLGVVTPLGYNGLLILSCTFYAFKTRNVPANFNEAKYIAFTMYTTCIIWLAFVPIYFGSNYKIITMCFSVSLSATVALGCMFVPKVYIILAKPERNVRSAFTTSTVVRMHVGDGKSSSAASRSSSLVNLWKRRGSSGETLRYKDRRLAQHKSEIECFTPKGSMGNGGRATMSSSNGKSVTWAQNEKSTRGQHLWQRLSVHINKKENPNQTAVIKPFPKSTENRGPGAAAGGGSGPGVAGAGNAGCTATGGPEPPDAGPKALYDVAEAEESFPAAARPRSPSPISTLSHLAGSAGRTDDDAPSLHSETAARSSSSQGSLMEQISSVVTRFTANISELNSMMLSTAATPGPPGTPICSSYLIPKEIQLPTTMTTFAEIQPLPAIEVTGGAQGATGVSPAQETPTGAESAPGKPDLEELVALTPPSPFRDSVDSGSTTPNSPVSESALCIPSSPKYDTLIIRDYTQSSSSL
Sequence of Metabotropic glutamate receptor 5 (Rattus norvegicus) (P31424 21-1203 limits assumed): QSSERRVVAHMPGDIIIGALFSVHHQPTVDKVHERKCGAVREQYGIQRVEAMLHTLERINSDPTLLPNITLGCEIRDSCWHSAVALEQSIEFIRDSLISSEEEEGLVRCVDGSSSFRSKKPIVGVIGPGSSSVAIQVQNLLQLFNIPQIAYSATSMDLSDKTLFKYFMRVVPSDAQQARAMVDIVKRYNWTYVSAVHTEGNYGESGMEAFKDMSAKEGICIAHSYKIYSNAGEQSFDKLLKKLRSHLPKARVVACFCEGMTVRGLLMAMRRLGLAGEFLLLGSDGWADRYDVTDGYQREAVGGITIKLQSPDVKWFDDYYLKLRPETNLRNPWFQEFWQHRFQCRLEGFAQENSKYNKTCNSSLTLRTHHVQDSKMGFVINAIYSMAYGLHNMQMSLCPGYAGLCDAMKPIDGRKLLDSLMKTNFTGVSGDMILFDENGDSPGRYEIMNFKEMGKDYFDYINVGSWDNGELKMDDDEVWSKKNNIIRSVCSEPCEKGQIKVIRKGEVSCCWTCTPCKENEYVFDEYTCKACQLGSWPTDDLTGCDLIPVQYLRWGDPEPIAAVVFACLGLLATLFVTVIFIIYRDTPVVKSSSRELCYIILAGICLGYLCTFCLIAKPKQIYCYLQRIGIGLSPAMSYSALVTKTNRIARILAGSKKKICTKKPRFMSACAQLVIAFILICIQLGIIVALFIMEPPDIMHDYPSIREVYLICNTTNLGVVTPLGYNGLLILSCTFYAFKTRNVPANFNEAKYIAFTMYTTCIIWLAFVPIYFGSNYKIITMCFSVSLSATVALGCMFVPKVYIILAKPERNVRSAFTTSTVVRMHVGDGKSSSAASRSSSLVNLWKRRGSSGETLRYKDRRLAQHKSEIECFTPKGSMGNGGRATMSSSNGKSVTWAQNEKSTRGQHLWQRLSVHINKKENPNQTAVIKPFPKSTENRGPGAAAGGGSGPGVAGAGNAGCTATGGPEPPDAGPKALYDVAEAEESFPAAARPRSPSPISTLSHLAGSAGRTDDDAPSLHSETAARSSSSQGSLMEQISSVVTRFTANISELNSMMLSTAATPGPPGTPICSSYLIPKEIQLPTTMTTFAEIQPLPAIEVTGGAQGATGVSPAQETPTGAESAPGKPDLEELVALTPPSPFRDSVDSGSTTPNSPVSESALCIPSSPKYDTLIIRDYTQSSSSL

Ki [1]: 3.4 nM
SMILES: CO/N=C1/C=C(C#Cc2ccccn2)CCC1F (stereo unspecified)

Stability [2]: Stable
Kd [3]: 70 nM
Stability (Plasma): Stable
SMILES: CCO/N=C1\C=C(C#Cc2ccccn2)CCC1[18F] (stereo unspecified)

Ki [1]: 5.7 nM
SMILES: CCO/N=C1/C=C(C#Cc2ccccn2)CCC1F (stereo unspecified)

Ki [1]: 8.5 nM
SMILES: CO/N=C1/C=C(C#Cc2cccc(C)n2)CCC1F (stereo unspecified)

Ki [1]: 13 nM
SMILES: CCO/N=C1/C=C(C#Cc2cccc(C)n2)CCC1F (stereo unspecified)

logD [4]: 2.1
Ki [1]: 31.2 nM
Activity [5]: Active
logD [6]: 3.5
SMILES: CCO/N=C1\C=C(C#Cc2ccccn2)CCC1F (stereo unspecified)
